# Measurements as given in ChEMBL document CHEMBL4000144, “Novel amide and sulphonamide derivatives of 6-(piperazin-1-yl)phenanthridine as potent Mycobacterium tuberculosis H37Rv inhibitors” (Eur J Med Chem, 2015).
# Key:
# [1] = Cytotoxicity against mouse RAW264.7 cells assessed as inhibition of cell viability at 50 ug/ml after 72 hrs by Cell Titer 96 non-radioactive cell proliferation assay; type: cell-based
# Procedure, shortened: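 Mouse macrophage RAW264.7 cells exposed to compound at 50 µg/mL for 72 h. Viability was then measured by the MTT-type Cell Titer 96 non-radioactive proliferation assay.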
# RAW264.7 = experiment: Cytotoxicity against mouse RAW264.7 cells assessed as inhibition of cell viability after 72 hrs by Cell Titer 96 non-radioactive cell proliferation assay; type: cell-based; conditions: RAW264.7, 72 h
# Procedure, shortened: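 MTT-type Cell Titer 96 non-radioactive proliferation assay on mouse macrophage RAW264.7 cells. Viability was read after 72 h of exposure. IC50 values are given as approximate.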
# [2] = Selectivity index, ratio of IC50 for mouse RAW264.7 cells to MIC for Mycobacterium tuberculosis H37Rv ATCC 27294; type: toxicity; conditions: read-out: Selectivity Index
# [3] = tested on: Mycobacterium tuberculosis; experiment: Antimycobacterial activity against Mycobacterium tuberculosis H37Rv ATCC 27294 after 5 days by microplate alamar blue assay; type: functional; conditions: H37Rv ATCC 27294, 120 h
# Procedure, shortened: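 MTB H37Rv (ATCC 27294) in 7H9GC broth, 2-fold serial dilutions from 50 to 0.78 µg/mL. Controls were medium only, inoculum only, and inoculum with 3-5% DMSO. Incubated at 37°C for 5 days. Then 1:1 10× Alamar Blue/10% Tween 80 was added and plates read after a further 24 h at 37°C. Blue scored as no growth, pink as growth.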
Structure (SMILES),"inhibition at 72 h, 50 ug/ml [1] [%]",IC50 (RAW264.7) [µg/mL],selectivity ratio [2],MIC99 [3] [µg/mL]
O=C(c1ccccc1)N1CCN(c2nc3ccccc3c3ccccc23)CC1,22.2,113,36.1,3.13
NNC(=O)c1ccncc1 [ISONIAZID],,,,0.1
CC(C)(C)c1ccc(S(=O)(=O)N2CCN(c3nc4ccccc4c4ccccc34)CC2)cc1,28.9,86.4,55.4,1.56
O=[N+]([O-])c1ccc(S(=O)(=O)N2CCN(c3nc4ccccc4c4ccccc34)CC2)cc1,,,,50
O=C(c1ccccn1)N1CCN(c2nc3ccccc3c3ccccc23)CC1,42.2,59.3,19,3.13
COc1ccc(S(=O)(=O)N2CCN(c3nc4ccccc4c4ccccc34)CC2)cc1,26.5,94.3,15.1,6.25
O=C(c1cc([N+](=O)[O-])cc([N+](=O)[O-])c1)N1CCN(c2nc3ccccc3c3ccccc23)CC1,,,,25
Cc1cc(C)c(S(=O)(=O)N2CCN(c3nc4ccccc4c4ccccc34)CC2)c(C)c1,26.5,94.3,7.54,12.5
O=C(c1cccnc1)N1CCN(c2nc3ccccc3c3ccccc23)CC1,19.2,130,20.9,6.25
NC(=O)c1cnccn1 [PYRAZINAMIDE],,,,6.25
O=S(=O)(c1ccccc1)N1CCN(c2nc3ccccc3c3ccccc23)CC1,30.7,81.4,13,6.25
O=C(c1ccncc1)N1CCN(c2nc3ccccc3c3ccccc23)CC1,27.9,89.6,57.4,1.56
O=C(/C=C/c1ccccc1)N1CCN(c2nc3ccccc3c3ccccc23)CC1,22.1,113,9.04,12.5
N#CCC(=O)N1CCN(c2nc3ccccc3c3ccccc23)CC1,,,,25
CC(=O)c1ccc(S(=O)(=O)N2CCN(c3nc4ccccc4c4ccccc34)CC2)cc1,,,,25
O=S(=O)(c1ccc(Br)s1)N1CCN(c2nc3ccccc3c3ccccc23)CC1,42.2,59.3,,3.13
O=S(=O)(c1ccc(C(F)(F)F)cc1)N1CCN(c2nc3ccccc3c3ccccc23)CC1,,,,25
Cc1cc(S(=O)(=O)N2CCN(c3nc4ccccc4c4ccccc34)CC2)c(C)cc1Cl,34.6,72.2,11.5,6.25

Structure (SMILES),"inhibition at 72 h, 50 ug/ml [1] [%]",IC50 (RAW264.7) [µg/mL],selectivity ratio [2],MIC99 [3] [µg/mL]
Cc1ccc(S(=O)(=O)N2CCN(c3nc4ccccc4c4ccccc34)CC2)cc1,,,,> 50
O=C(c1cccs1)N1CCN(c2nc3ccccc3c3ccccc23)CC1,,,,50
O=C(CCc1c[nH]c2ccccc12)N1CCN(c2nc3ccccc3c3ccccc23)CC1,34.6,72.2,11.5,6.25
O=C(c1cccc([N+](=O)[O-])c1)N1CCN(c2nc3ccccc3c3ccccc23)CC1,34.6,72.2,23.1,3.13
Nc1ccc(C(=O)N2CCN(c3nc4ccccc4c4ccccc34)CC2)cc1,,,,50
O=S(=O)(c1ccc(Br)cc1)N1CCN(c2nc3ccccc3c3ccccc23)CC1,28.2,88.8,28.4,3.13
O=C(CCCc1c[nH]c2ccccc12)N1CCN(c2nc3ccccc3c3ccccc23)CC1,34.1,73.3,47,1.56
CO[C@H]1/C=C/O[C@@]2(C)Oc3c(C)c(O)c4c(O)c(c(/C=N/N5CCN(C)CC5)c(O)c4c3C2=O)NC(=O)/C(C)=C\C=C\[C@H](C)[C@H](O)[C@@H](C)[C@@H](O)[C@@H](C)[C@H](OC(C)=O)[C@@H]1C [RIFAMPIN],,,,0.2
O=C(c1ccc([N+](=O)[O-])cc1)N1CCN(c2nc3ccccc3c3ccccc23)CC1,,,,50
CS(=O)(=O)N1CCN(c2nc3ccccc3c3ccccc23)CC1,,,,25
O=S(=O)(c1ccc(F)cc1)N1CCN(c2nc3ccccc3c3ccccc23)CC1,32.8,76.3,12.2,6.25
O=C(O)c1cccc(C(=O)N2CCN(c3nc4ccccc4c4ccccc34)CC2)n1,26.5,94.3,30.2,3.13
O=S(=O)(c1ccc(Cl)cc1)N1CCN(c2nc3ccccc3c3ccccc23)CC1,20.9,120,38.3,3.13
O=C(Cc1c[nH]c2ccccc12)N1CCN(c2nc3ccccc3c3ccccc23)CC1,,,,25
O=C(c1ccco1)N1CCN(c2nc3ccccc3c3ccccc23)CC1,,,,25
O=C(c1ccc(Cl)cc1)N1CCN(c2nc3ccccc3c3ccccc23)CC1,26.5,94.3,7.54,12.5
O=C(Cc1cccc2ccccc12)N1CCN(c2nc3ccccc3c3ccccc23)CC1,,,,> 50
Nc1ccccc1C(=O)N1CCN(c2nc3ccccc3c3ccccc23)CC1,,,,> 50
